Screening results from PubChem BioAssay.
MEKK3 PB1 HTS: raises or lowers MEK5 binding to the human MEKK3 PB1 domain; Q99759; 290,000 compounds, 1.4% hits; bead-based flow cytometry, Alexa488-MEK5 binding to MEKK3; actives lie on both sides; 0 = blocked by unlabeled MEK5, 100 = vehicle; binding response (% of control), % at 10 µM;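 active means binding response more than 3 SD above or below the average of its plate-row segment, actives on both sides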;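 further: Alexa488 bead fluorescence after subtracting the streptavidin-only scavenger bead signal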
Target sequence (Q99759 whole entry, looked up, the tested form may be a part): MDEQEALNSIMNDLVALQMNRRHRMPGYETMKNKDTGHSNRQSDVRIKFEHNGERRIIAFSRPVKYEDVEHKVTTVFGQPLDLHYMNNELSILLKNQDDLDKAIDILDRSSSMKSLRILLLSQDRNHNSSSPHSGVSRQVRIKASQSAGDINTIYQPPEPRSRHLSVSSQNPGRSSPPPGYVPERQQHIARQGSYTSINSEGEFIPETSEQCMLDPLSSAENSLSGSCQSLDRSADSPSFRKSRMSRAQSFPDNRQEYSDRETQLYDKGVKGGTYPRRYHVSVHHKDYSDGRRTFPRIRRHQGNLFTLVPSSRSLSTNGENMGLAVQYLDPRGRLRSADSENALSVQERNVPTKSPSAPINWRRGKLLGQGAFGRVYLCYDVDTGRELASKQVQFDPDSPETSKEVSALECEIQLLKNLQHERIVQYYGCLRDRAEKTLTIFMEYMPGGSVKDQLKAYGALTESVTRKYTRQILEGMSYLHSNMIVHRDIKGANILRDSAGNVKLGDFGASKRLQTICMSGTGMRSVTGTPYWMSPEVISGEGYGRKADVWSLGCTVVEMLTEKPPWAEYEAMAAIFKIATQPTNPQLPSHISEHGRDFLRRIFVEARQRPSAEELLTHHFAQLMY
MEKK2wt PB1 HTS: raises or lowers MEK5 binding to wildtype human MEKK2 PB1 domain; AID 1531; Q9Y2U5; bead flow cytometry, Alexa488-MEK5 binding to MEKK2 WT; actives lie on both sides; 290,000 compounds, 1.1% hits; binding response (% of control), % at 10 µM; in the data active means binding response below about 67% or above about 130%
IMP-1 inh: blocks Pseudomonas aeruginosa IMP-1 metallo-beta-lactamase; purified IMP-1, nitrocefin hydrolysis, epi-absorbance fluorescence; inhibition, % at 5.6 µM; 290,000 compounds, 0.45% hits;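 active means inhibition above the mean plus 3 SD of all compounds in the same screening run, cut at about 4.5% in these data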;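 further: 0% = IMP-1 with DMSO and 100% = DMSO wells lacking enzyme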
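System – purified recombinant IMP-1 beta-lactamase · Input – IMP-1 dispensed at 0.2 nM · Timing – 15 min preincubation plus 25 min reaction at 25 °C · Signal – Epi-absorbance fluorescence, 480 nm excitation, 530 nm emission · Measure – percent IMP-1 inhibition derived from blank-referenced optical density · Controls – Enzyme-plus-DMSO low control, enzyme-free DMSO high control · Replication – singlicate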
VIM-2 inhibitor: inhibitors of Pseudomonas aeruginosa VIM-2 metallo-beta-lactamase; AID 1527; 290,000 compounds, 0.89% hits; inhibition, % at 5.6 µM; purified VIM-2, nitrocefin hydrolysis, epi-absorbance fluorescence;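 active means inhibition above the mean of all tested compounds plus 3 SD, cutoff set per screening run, cut at about 7.5% in these data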;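 further: red hydrolysis product quenches plate fluorescence so inhibitors raise well fluorescence; 0% = enzyme with DMSO and 100% = DMSO without enzyme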
MEKK2mut PB1 HTS: signal of MEK5 binding to mutant human MEKK2 PB1 domain; bead flow cytometry, Alexa488-MEK5 binding to MEKK2 mutant; 290,000 compounds, 0.35% hits; percent response, % at 10 µM; in the data active means percent response above about 24%, passing the limit was not always enough
MEKK2wt confirm: raises or lowers MEK5 binding to wildtype human MEKK2, retest | shares compounds with MEKK3 PB1 HTS | bead flow cytometry, Alexa488-MEK5 binding to MEKK2 WT; actives lie on both sides | binding response (% of control), % at 10 µM | 5,900 compounds, 2.4% hits; in the data active means binding response below about 16% or above about 210%; inactive means in between
MEKK2mut-MEK5: signal of MEK5 binding to mutant human MEKK2, retest | shares compounds with MEKK3 PB1 HTS | 5,900 compounds, 2% hits | percent response, % at 10 µM | bead flow cytometry, Alexa488-MEK5 binding to MEKK2 mutant; in the data active means percent response mostly above about 71%, no sharp cut-off; inactive means mostly below about 38%;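 further: higher means compound restores mutant binding toward wildtype level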
MEKK3-MEK5 inh: MEKK3-MEK5 PB1 inhibition, single concentration confirmation | shares compounds with MEKK3 PB1 HTS | bead flow cytometry, Alexa488-MEK5 binding to MEKK3; active compounds read low | 5,900 compounds, 1.8% hits | binding response (% of control), % at 10 µM | AID 1894;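 active means binding response below 72% of control, or above a set upper limit, though filed actives all read lower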;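 further: 100% = DMSO only wells and 0% = binding blocked by excess unlabeled MEK5; lower values mean stronger disruption of MEK5 binding to MEKK3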
Numbers without * were called inactive; nt = no result given; [ ] = remark or other dose. This is a sample that favours compounds with a hit; in the whole collection about 3.4% have one here.

SMILES	MEKK3 PB1 HTS	MEKK2wt PB1 HTS	IMP-1 inh	VIM-2 inhibitor	MEKK2mut PB1 HTS	MEKK2wt confirm	MEKK2mut-MEK5	MEKK3-MEK5 inh
Cc1c(NP(=S)(C(C)(C)C)C(C)(C)C)c(=O)n(-c2ccccc2)n1C	104.0	97.0	-1.4	-1.8	-5.0	nt	nt	nt
Cc1cccc2c1=NC(=O)/C(=C/c1c(O)[nH]c(=O)[nH]c1=O)C=2	147.0*	101.0	-3.8	0.5	-1.0	97.0	-7.0	96.0
Cc1ccc2c(c1)C1CN(C)CCC1N2C(=O)c1ccco1 (configuration not stated)	71.0*[inhibitor]	83.0	-3.0	-3.0	-15.0	107.0	-4.0	100.0
Cc1ccccc1-n1c(C)nc2sccc2c1=O	2.0*[inhibitor]	3.0*[inhibitor]	-3.2	-1.9	-18.0	106.0	6.0	106.0
N#CC(C#N)=NNc1ccc(-n2ccc(C(F)(F)F)n2)cc1	93.0	91.0	-1.4	-2.3	-6.0	nt	nt	nt
CCOC(=O)c1c(C)n(Cc2ccccc2)c2ccc(OCC(O)CNC(C)(C)C)cc12 (configuration not stated)	107.0	150.0*	-5.0	0.0	21.0	150.0	36.0	106.0
COc1cc(CNCCc2ccc3c(c2)OCO3)cc(OC)c1OC	47.0*[inhibitor]	60.0	-2.8	-0.5	-13.0	104.0	-1.0	103.0
C[C@]12CCC3C(CCC4=C/C(=N/OCC(=O)NC(CCC(N)=O)C(=O)O)CC[C@@]43C)C1CCC2O (some centres not stated)	103.0	103.0	-3.5	-0.6	3.0	nt	nt	nt
COc1ccc2[nH]cc(C3=CCNCC3)c2c1	109.0	182.0*	nt	nt	174.0*	123.0	-18.0	98.0
C=C(C)CSc1nnc([C@@H](N)Cc2c[nH]c3ccccc23)o1	81.0	81.0	-4.4	-4.7	-8.0	nt	nt	nt
O=C(Nc1ccc(F)cc1F)c1cccnc1Oc1cccc(C(F)(F)F)c1	98.0	96.0	-2.5	-5.3	-1.0	nt	nt	nt
COc1ccc2c3c([nH]c2c1)C(C)=NCC3	82.0	29.0*[inhibitor]	0.5	-1.0	4.0	103.0	-3.0	100.0
c1ccc2c(CN3CCCCCCC3)c[nH]c2c1	nt	nt	-1.4	-0.1	nt	nt	nt	nt
CC[C@@]1(O)C(=O)OCc2c1cc1n(c2=O)Cc2cc3ccccc3nc2-1	91.0	99.0	-3.7	-0.8	-18.0	nt	nt	nt
C=CCN1C(=O)NC(=O)/C(=C/c2cc3c4c(c2)CCCN4CCC3)C1=O	93.0	26.0*[inhibitor]	-2.9	-2.6	8.0	89.0	-15.0	98.0
CC(Cc1ccccc1)NC(N)=O (configuration not stated)	98.0	97.0	-3.2	-1.0	5.0	nt	nt	nt
c1ccc2c(CN3CCN(C4CCCCC4)CC3)c[nH]c2c1	114.0	168.0*	1.2	1.6	44.0*	167.0	50.0	105.0
CCOC(=O)C(C)Oc1cc(C)cc2oc(=O)c3c(c12)CCCC3 (configuration not stated)	93.0	101.0	-3.9	0.9	4.0	nt	nt	nt
CN[C@@H]1C[C@@H](c2ccc(Cl)c(Cl)c2)c2ccccc21	106.0	142.0*	-1.4	-2.8	11.0	133.0	11.0	106.0
Cc1ccsc1-c1nc(CSCC(=O)N2CCC3(CC2)OCCO3)c(C)o1	123.0*	115.0	-0.1	0.2	6.0	104.0	3.0	102.0
COc1ccccc1CCNC1C2CC3CC(C2)CC1C3 (configuration not stated)	101.0	105.0	-0.8	-3.4	4.0	nt	nt	nt
CC(NCc1ccc(Cl)c(Cl)c1)C(O)c1ccccc1 (configuration not stated)	97.0	98.0	-2.9	-3.6	-7.0	nt	nt	nt
Cc1ccc(N2C(=O)/C(=C/c3ccc(CN(CCC#N)S(C)(=O)=O)o3)C(=O)NC2=S)cc1	100.0	96.0	-1.5	-3.0	11.0	nt	nt	nt
CC(=O)c1c(O)n(-c2cccc(Cl)c2)c(=O)[nH]c1=O (tested in a mixture with another compound)	128.0*	108.0	-4.0	-2.1	27.0	104.0	-4.0	103.0
COC(=O)C1=Nc2ccccc2/C1=C\c1c(O)n(C)c(=O)n(C)c1=O	74.0*[inhibitor]	55.0*[inhibitor]	-3.0	-1.5	-30.0	98.0	-4.0	100.0
SMILES	MEKK3 PB1 HTS	MEKK2wt PB1 HTS	IMP-1 inh	VIM-2 inhibitor	MEKK2mut PB1 HTS	MEKK2wt confirm	MEKK2mut-MEK5	MEKK3-MEK5 inh
OC(CNCCc1c[nH]c2ccccc12)c1ccccc1 (configuration not stated)	104.0	106.0	0.0	0.6	1.0	nt	nt	nt
Cc1cc(C)n(-c2ccc(NN=C(C#N)C#N)cc2)n1	40.0*[inhibitor]	43.0*[inhibitor]	0.0	-1.8	-57.0	94.0	-5.0	90.0
Cc1ccnc(-n2c(C)cc(C=C3C(=O)N(C)C(=S)N(C)C3=O)c2C)c1	98.0	85.0	4.3	0.8	1.0	nt	nt	nt
Cc1cccc(C(O)(C(=O)NNC(=O)CN2CCN(C)CC2)c2cccc(C)c2)c1	90.0	98.0	-3.3	-2.6	1.0	nt	nt	nt
CCCCCCC(=O)N/N=C/c1c(O)n(CCc2ccccc2)c(=O)[nH]c1=O	103.0	102.0	-4.1	-3.4	3.0	nt	nt	nt
CCn1c(O)c(C=Nc2ccc(N3CCOCC3)cc2)c(=O)n(CC)c1=S	92.0	76.0	-0.6	-0.7	-6.0	nt	nt	nt
Cc1nn(Cc2ccccc2Cl)c(Cl)c1C(=O)O	100.0	100.0	-0.6	-1.0	-2.0	nt	nt	nt
Cc1[nH]c2ccc(OC(F)(F)F)cc2c1CCNCc1cccc([N+](=O)[O-])c1	108.0	148.0*	-1.1	-2.2	25.0*	170.0	45.0	104.0
Cc1ccc(C(O)(C(=O)NNC(=O)CN2CCN(C)CC2)c2ccc(C)cc2)cc1	67.0*[inhibitor]	101.0	-1.5	-2.6	0.0	106.0	6.0	107.0
CN(C)c1ccc(/C=C/c2cc[n+](C)c3ccccc23)cc1	70.0*[inhibitor]	nt	-4.2	-2.5	-31.0	95.0	-4.0	87.0
O=C1NC(=O)C2(Cc3ccccc3N3CCCC32)C(=O)N1Cc1ccccc1 (configuration not stated)	-2.0*[inhibitor]	-30.0*[inhibitor]	-4.4	-0.9	-30.0	100.0	0.0	102.0
CCCNC(=O)c1c(N)n(CC2CCCO2)c2nc3ccccc3nc12 (configuration not stated)	123.0*	116.0	0.3	1.9	4.0	102.0	0.0	103.0
O=S(=O)(c1ccc(Cl)cc1)N1CCCCC1c1cccnc1 (configuration not stated)	130.0*	117.0	-2.1	-1.1	1.0	98.0	-1.0	103.0
